Results as given in publication PMC2775413 (Bioorganic & medicinal chemistry, 2009).

How the values were obtained:
[1] = Mouse brain uptake study after i.p. injection; type: in vivo; details: for Brain AUC over the 20-minute experiment compared with 5: i.p., 5 at 3.7 mg/kg
[2] = Metabolism of prodrugs in fresh mouse plasma with NADPH regenerating system; type: in vitro ADME; details: 37 °C; for Metabolism in fresh mouse plasma (prodrug remaining by HPLC): NADPH regenerating system, over 80 minutes
[3] = Metabolism in fresh mouse brain homogenate with NADPH; type: in vitro ADME; details: PBS pH 7.4, 37 °C, NADPH in excess
Summary of the method: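 Three fresh mouse brains were homogenized in PBS pH 7.4 (1 mL per brain) with NADPH regenerating buffers A and B, then pooled. Test compound was added from a 200 μM stock and incubated at 37 °C for 0, 10, 20 and 40 min. Reactions were stopped by heating to 95 °C for 1 min. HPLC with UV at 310 or 260 nm depending on compound; analyte/internal standard peak-area ratio normalized to t = 0.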

[4] = Anaerobic microsome assay for azide metabolism; type: in vitro ADME, rat
Summary of the method: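 Rat liver microsomes, NADPH regenerating system, test azide added from a 100 μM stock. PBS was deoxygenated by N2 bubbling for 15 min. Vials were sealed with septa, the headspace N2-purged and kept under an N2 balloon, and equilibrated at 37 °C. Microsomes were injected through the septum and incubated 0, 10, 20, 40 min. Acetonitrile quench, protein precipitation at 0 °C, supernatant dried, reconstituted in 2% formic acid, HPLC; peak area normalized to t = 0.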

Standard microsome assay = type: in vitro ADME, rat; details: 37 °C

## CC(=O)N(CCO[C@H]1CNC[C@H]1Cc1cc(C)cc(N)n1)CCc1cccc(F)c1 (racemic) [Compound 6, N-(2-(4-((6-Amino-4-methylpyridin-2-yl)-methyl)pyrrolidin-3-yloxy)ethyl)-N-(3-fluoro-phenethyl)acetamide]
[1]; mouse, i.p. 4.1 mg/kg, 20-minute experiment
  Time of peak brain concentration: 5 min
[1]; mouse
  Brain AUC over the 20-minute experiment compared with 5: roughly the same

## Cc1cc(N)nc(C[C@@H]2CNC[C@@H]2OCCN=[N+]=[N-])c1 (racemic) [Compound 1, 6-((4-(2-Azidoethoxy)pyrrolidin-3-yl)methyl)-4-methyl-pyridin-2-amine]
[2]
  Metabolism in fresh mouse plasma (prodrug remaining by HPLC): No significant metabolism
[3]
  Metabolism in mouse brain homogenate (compound amount over time): did not decrease
[4]; anaerobic microsome incubation
  Formation of amine from azide (mass spectral analysis of reaction mixtures): no peak corresponding to the amine

## Cc1cc(N)nc(C[C@@H]2CNC[C@@H]2OCCNCCc2cccc(F)c2)c1 [Compound 5]
Standard microsome assay; over 30 minutes, in presence and absence of NADPH
  Amount of compound lost with rat liver microsomes: approximately 20%
[1]; i.p. injection at 3.7 mg/kg
  Toxicity in mice: no toxicity was observed

## Cc1cc(N)nc(C[C@@H]2CNC[C@@H]2OCCN(CCc2cccc(F)c2)C(=O)OCc2ccccc2)c1 [Compound 8, Benzyl 2-(4-((6-amino-4-methylpyridin-2-yl)-methyl)pyrrolidin-3-yloxy)ethyl(3-fluoro-phenethyl)carbamate]
[1]; mouse, i.p. 5.1 mg/kg, 20-minute experiment
  Peak plasma concentration: around 1 μM
[1]; mouse
  Brain AUC over the 20-minute experiment compared with 5: much lower

## COC(=O)N(CCO[C@H]1CNC[C@H]1Cc1cc(C)cc(N)n1)CCc1cccc(F)c1 (racemic) [Compound 7, Methyl 2-(4-((6-amino-4-methylpyridin-2-yl)-methyl)pyrrolidin-3-yloxy)ethyl(3-fluoro-phenethyl)carbamate]
[1]; mouse, plasma, ip, 4.3 mg/kg
  Tmax: 5 min

## 1-((S)-1-{2-[2-aminoethyl]phenylamino}-5-nitroguanidinopentan-2-ylcarbamoyloxy)ethyl pivalate [Compound 3]
[2]; HPLC peak of 4 over time
  Conversion of prodrug to parent compound (4) in mouse plasma: converted to the parent compound
[2]
  Metabolism in fresh mouse plasma (prodrug remaining by HPLC): rapid
[3]
  Metabolism in mouse brain homogenate (compound amount over time): decreased over the course of the experiment

## Cc1cc(-c2ccccc2)nnc1NCCN1CCOCC1 [minaprine, reference compound]
Standard microsome assay; 20 min
  Concentration remaining with microsomes at 20 min: not quantifiable
[4]; 37 °C, deoxygenated buffer, nitrogen atmosphere, NADPH
  Metabolism by microsomes under anaerobic conditions: metabolized readily
